These results are taken from PubChem BioAssay AID743238 (Broad Institute, 2013).

Among all 360,000 compounds or so, about 200 (0.056%) were called active. This excerpt belongs to a sample that is enriched for actives. Values without a mark were called inactive.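 The calls were made as follows: active = mean normalized replicate activation at least 10% and every replicate at or above 10%; inconclusive = only one of the two criteria met; inactive = mean below 10% and not all replicates reach 10%.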

The assay is described as follows: activators of inactive X chromosome reactivation, primary screen, imaging, XiGFP fibroblasts, GFP high-content imaging, set 2 (AID 743238).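 Also: 0% = median of on-plate neutral control wells and 100% = ellipticine 6 µM median.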 As to conditions: XiGFP mouse fibroblasts, % GFP-positive cells imaging, 3 d; at 7.58 µM; hits give high values; cells co-treated with 5-aza-dC sensitizer; scaled so ellipticine positive control = 100%. In a few lines:
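Material: XiGFP fibroblasts, SV40-immortalized. Buffer or medium: DMEM plus 5-aza-dC sensitizer. Compound: single concentration per compound, delivered by pin transfer. Times: 3 days compound exposure. Controls: ellipticine 6 µM.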
Regarding `COc1ccccc1C(=O)N/C(=C/c1ccc2c(c1)OCO2)C(=O)Nc1cccc(C(=O)O)c1`, the activation was 0.184%.

Regarding `Cc1ccccc1-c1ccc([C@H]2[C@@H](CO)N3C(=O)CN(C(=O)c4ccncc4)C[C@@H]23)cc1`, the activation is -0.015%. For `Cc1ccccc1S(=O)(=O)N1C[C@H](O)COC[C@H]2O[C@H](CC(=O)N3CCCCC3)CC[C@@H]21` the value was 0.037%. For `O=C(NCc1ccc(F)cc1)[C@@H]1[C@@H](CO)[C@@H]2Cn3c(cccc3=O)[C@@H]2N1C(=O)c1cccnc1` the value was 0.173%; for `CNc1ccc([N+](=O)[O-])cc1C(=O)O`, 34.2% (active). The figure for `O=C(C[C@@H]1C=C[C@H](NC(=O)Nc2ccccc2F)[C@H](CO)O1)NCc1ccc(F)cc1` is 0.215%; for `CCCN1[C@H](CO)[C@H](c2ccc(C#CC3CCCCC3)cc2)[C@@H]1CNC(=O)C1CC1` it is 0.049%.

Regarding `COc1ccc(NC(=O)Nc2ccc3c(c2)[C@H]2C[C@H](CC(=O)NC4CCCC4)O[C@@H](CO)[C@H]2O3)cc1`, the activation was 4.51%. For `O=C(c1ccncc1)N1C[C@H]2[C@@H](c3ccccc31)[C@H](CO)N2C(=O)Nc1ccc(F)cc1` the value was 0.255%; for `C[C@@H]1CCCCO[C@H](CN(C)C(=O)CCCN(C)C)[C@H](C)CN([C@@H](C)CO)C(=O)c2cc(NS(=O)(=O)c3ccc(Cl)cc3)ccc2O1`, 0.114%; for `CCc1nc2ccc(C(=O)N3CCN(c4cccc(Cl)c4)CC3)cc2nc1CC`, 0.143%. In the case of `C[C@H]1CN([C@@H](C)CO)C(=O)CCCn2cc(nn2)CO[C@H]1CN(C)C(=O)Nc1ccc(F)cc1`, the activation is -0.396%. The figure for `CCOC(=O)c1sc2nc(CSc3ccccc3)[nH]c(=O)c2c1C` is 21.4% (active); for `OC[C@@H]1[C@@H](c2ccccc2)C2(CN(Cc3cccc(F)c3)C2)N1CC1CCCC1` it is -0.0685%; for `O=C(N[C@@H]1CC[C@H](CCn2cc(C3CC3)nn2)O[C@H]1CO)c1cccnc1` it is -0.107%. The figure for `C[C@@H]1CN([C@H](C)CO)C(=O)Cc2cc(NC(=O)Nc3ccc4c(c3)OCO4)ccc2O[C@@H]1CN(C)C(=O)Nc1ccccc1` is -0.384%. The figure for `C[C@H]1CN([C@@H](C)CO)C(=O)Cc2cc(NC(=O)Cc3ccccc3)ccc2O[C@@H]1CN(C)S(=O)(=O)c1ccc(Cl)cc1` is -1.34%. Regarding `CCC(=O)NC[C@H]1[C@@H](c2ccc(C3=CCCC3)cc2)[C@@H](CO)N1C(=O)C1CC1`, the activation is -0.043%. The figure for `CNC(=O)C[C@H]1CC[C@@H]2[C@H](COc3ccc(NC(=O)Nc4cccc(F)c4)cc3C(=O)N2C)O1` is 0.022%; for `CCC(=O)Nc1ccc2c(c1)C(=O)N(C)C[C@@H](OC)[C@@H](C)CN(C(=O)CN(C)C)[C@@H](C)CO2` it is 0.206%. The figure for `C[C@@H]1CN([C@@H](C)CO)C(=O)c2cc(NC(=O)Nc3cccc4ccccc34)ccc2O[C@@H](C)CCCCO[C@@H]1CN(C)S(=O)(=O)c1ccc(Cl)cc1` is 0.307%; for `CCNC(=O)C[C@@H]1C=C[C@@H](NC(=O)C2CCOCC2)[C@@H](CO)O1` it is 0.276%. The figure for `O=C([C@@H]1[C@@H](CO)[C@@H]2Cn3c(ccc(-c4cncnc4)c3=O)[C@@H]2N1C(=O)C1CCC1)N1CCCCC1` is 0.322%; for `N#CC1(Nc2ccc3c4c(cccc24)CC3)CCCCC1` it is 40% (active); for `N#C[C@@H]1[C@H](c2ccccc2-c2ccccc2F)[C@@H](CO)N1C(=O)C1CCOCC1` it is 0.163%. In the case of `COc1ccc2c3c([nH]c2c1)[C@@H](CO)N(C(=O)c1ccccc1)CC31CCN(C(=O)Nc2cccc(F)c2)CC1`, the activation was 0.295%. As to `C[C@@H]1CCCCO[C@H](CN(C)C(=O)Nc2cccc3ccccc23)[C@@H](C)CN([C@@H](C)CO)C(=O)c2cc(NC(=O)Nc3ccc(F)cc3)ccc2O1`, the activation was -0.01%. The figure for `COc1cccc(-c2cnc3c(c2)C(=O)N([C@H](C)CO)C[C@H](C)[C@H](CN(C)Cc2ccncc2)O3)c1` is 0.983%; for `O=C(Nc1cc(F)ccc1F)N[C@H]1CC[C@H](CCn2cc(C3CCCC3)nn2)O[C@@H]1CO` it is 0.418%. For `CCCNC(=O)NC[C@H]1[C@H](c2ccc(C3=CCCCC3)cc2)[C@H](CO)N1C(C)=O` the value was -0.0205%; for `CC(C)NC(=O)N1[C@H](CO)[C@@H]2c3ccccc3N(C(=O)Nc3cccc(Cl)c3)C[C@@H]21`, 0.198%; for `COc1cccc(/C=C/C(=O)OCC(=O)N2CCCc3ccccc32)c1`, 0.22%. For `COc1cccc(-c2ccc([C@@H]3[C@H]4CN(C(=O)c5cccnc5)CC(=O)N4[C@H]3CO)cc2)c1` the value was 0.076%. For the molecule `COc1ccccc1NC(=O)N1CC(=O)N2[C@H](CO)[C@@H](c3ccc(C#Cc4ccc(F)cc4)cc3)[C@H]2C1`, the activation was -0.0395%. The figure for `C[C@H]1CN([C@@H](C)CO)C(=O)c2cc(Br)cnc2O[C@H]1CN(C)Cc1cccc(F)c1` is 0.497%. The figure for `C[C@H](O)C#Cc1cnc2c(c1)C(=O)N([C@@H](C)CO)C[C@H](C)[C@@H](CN(C)C(=O)c1ccccc1)O2` is -0.975%; for `C[C@H](NC(=O)C[C@H]1C=C[C@@H](NC(=O)C2CCOCC2)[C@@H](CO)O1)c1ccccc1` it is 0.456%; for `COc1ccc2c3c(n(C)c2c1)[C@H](CO)N(C(C)=O)CC31CN(Cc2ccc(Cl)cc2)C1` it is -0.0005%. The figure for `C#Cc1cc(N2CCN(C(=O)c3ccoc3)CC2)n2nc(-c3cccc(Cl)c3)cc2n1` is 34% (active); for `OC[C@H]1[C@@H](c2ccc(C#Cc3ccccc3F)cc2)[C@H]2CN(CC3CCOCC3)CCCCN21` it is -0.0285%; for `COc1ccc2c3c([nH]c2c1)[C@@H](CO)N(Cc1cc(F)ccc1F)CC31CCN(C(=O)C2CCC2)CC1` it is 0.358%.

Turning to `CC[C@H]1CC=CC[C@@H](C)Oc2ccccc2C(=O)N(C)[C@H](Cc2ccccc2)C(=O)N1` (mixture of isomers), the activation was -0.034%.
